The results in this text go back to ChEMBL document CHEMBL4373700, “Synthesis and Structure-Activity Relationship Correlations of Gnidimacrin Derivatives as Potent HIV-1 Inhibitors and HIV Latency Reversing Agents” (J Med Chem, 2019).

Data set [1] is described as follows: Half-life in Sprague-Dawley rat plasma at 0.05 mM measured up to 24 hrs by LCMS analysis. The class given is ADME, cell-free. The following applies: 50 µM. A digest of the protocol: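 Sprague Dawley rat plasma (sodium heparin) prewarmed 10 min at 37 °C. Compound added from 5 mM DMSO stock to a final 0.05 mM. Samples taken at 0, 0.5, 1, 2, 4, 6, 10 and 24 h, deproteinized with 2 volumes MeOH, centrifuged and filtered. Analysis by LCMS (C18, isocratic, ESI). Mean of three independent experiments.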

The nature of data set [2]: Agonist activity at Protein kinase C in human MT4 cells infected with HIV-1 NL4-3 assessed as inhibition of viral replication measured on day 3 post-infection by Nano-Glo luciferase assay.
For data set [3], the system named is MT4. Briefly: Cytotoxicity against human MT4 cells measured after 3 days by CytoTox-Glo assay. The class given is cell-based. The following applies: mt4, 72 h. A digest of the protocol: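 MT4 cells cultured with a range of compound concentrations for 3 days. Viability by CytoTox-Glo, run per the manufacturer's protocol. CC50 is the concentration causing a 50% drop in viability.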

Data set [4] deals with Protein kinase C (PKC). Briefly: Agonist activity at Protein kinase C in human U1 cells infected with HIV-1 NL4-3 assessed as induction of HIV-1 p24 production after 72 hrs by ELISA. The class given is cell-based. A digest of the protocol: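 Latency model: U1 cells (2 × 10^5 cells/mL) incubated with a range of compound concentrations at 37 °C for 72 h. p24 in the supernatant measured by ELISA. EC50 is the concentration giving 50% of maximal p24 induction, from nonlinear regression.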
(In general: An ELISA detects its analyte on a solid surface through an enzyme-linked reagent.)

Data set [5] addresses Protein kinase C beta type (Homo sapiens) (UniProt P05771). Briefly: Agonist activity at Protein kinase C beta in human MT4 cells infected with HIV-1 NL4-3 assessed as inhibition of viral replication at 0.6 nM measured on day 3 post-infection by Nano-Glo luciferase assay relative to control. The class given is cell-based. A digest of the protocol: (§1)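 Multicycle replication: MT4 cells (1 × 10^5 cells/mL) infected with HIV-1 NL4-3 NanoLuc-sec, 50 TCID50/well, with 0.6 nM or 2 nM PKC agonist, with or without enzastaurin at 0, 1/3 or 1 μM. Supernatant luciferase (Nano-Glo) read on day 3 post infection. Replication expressed relative to the no-compound control (100%). Duplicate assay.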

The target is the same in data set [6]. Nature of the data set: Agonist activity at Protein kinase C beta in human MT4 cells infected with HIV-1 NL4-3 assessed as inhibition of viral replication at 0.6 nM measured on day 3 post-infection in presence of PKCbeta antagonist enzastaurin by Nano-Glo luciferase assay. The class given is cell-based. The method in brief:
as §1

The target is the same in data set [7]. Nature of the data set: Agonist activity at Protein kinase C beta in human MT4 cells infected with HIV-1 NL4-3 assessed as inhibition of viral replication at 2 nM measured on day 3 post-infection in presence of PKCbeta antagonist enzastaurin by Nano-Glo luciferase assay. The class given is cell-based. The method in brief:
as §1

In data set [8] the test system is Human immunodeficiency virus 1. Briefly: Antiviral activity against HIV 1 NL4-3 infected in human MT4 cells assessed as inhibition of replication treated 48 hrs post infection and measured on day 4 post infection by ELISA. The class given is functional. The following applies: Human immunodeficiency virus 1, NL4-3, MT4.

Calls of active or inactive are those of the source. The rule behind the calls is not given here.

Protein kinase C beta type (Homo sapiens), sequence (P05771 2-671 limits assumed): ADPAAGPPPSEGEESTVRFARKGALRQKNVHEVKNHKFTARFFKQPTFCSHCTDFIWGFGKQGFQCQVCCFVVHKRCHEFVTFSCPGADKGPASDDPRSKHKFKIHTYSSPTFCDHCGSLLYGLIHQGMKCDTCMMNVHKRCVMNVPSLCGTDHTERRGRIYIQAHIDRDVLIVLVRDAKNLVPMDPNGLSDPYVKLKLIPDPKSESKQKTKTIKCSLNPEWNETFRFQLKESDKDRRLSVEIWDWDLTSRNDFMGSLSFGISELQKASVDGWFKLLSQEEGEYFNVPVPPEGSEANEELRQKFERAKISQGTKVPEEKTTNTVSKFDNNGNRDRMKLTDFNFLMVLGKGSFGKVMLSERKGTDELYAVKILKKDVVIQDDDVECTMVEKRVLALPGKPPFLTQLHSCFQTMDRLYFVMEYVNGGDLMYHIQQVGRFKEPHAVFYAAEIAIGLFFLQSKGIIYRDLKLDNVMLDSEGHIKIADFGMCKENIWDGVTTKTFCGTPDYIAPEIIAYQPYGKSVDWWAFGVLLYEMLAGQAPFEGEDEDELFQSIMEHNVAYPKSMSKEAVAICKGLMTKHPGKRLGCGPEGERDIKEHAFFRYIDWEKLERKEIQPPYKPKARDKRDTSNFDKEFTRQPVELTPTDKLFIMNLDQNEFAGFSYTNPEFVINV

The term IC50 denotes the concentration at which inhibition is half-maximal. Usually CC50 stands for the concentration giving 50% cytotoxicity. Read a high CC50 as better tolerance by the cells. Turning to `C=C(C)[C@]12C[C@@H](COC(=O)c3ccccc3)[C@@]34OC5(O[C@@H]1[C@@H]3[C@@H]1O[C@]1(CO)[C@@H](O)[C@@]1(O)[C@H]4[C@H]([C@H](C)[C@@H]1OC(=O)c1ccc3ccccc3c1)[C@H](C)CCCCCC[C@H]5O)O2`, the t1/2 in data set [1] turned out to be 26.17 h. In addition, the IC50 in data set [2] is 0.15 nM. The same compound showed a CC50 in data set [3] of over 1 nM.

Broadly, the EC50 is the concentration that produces a half-maximal response. Consider `C=C(C)[C@]12C[C@@H](COC(=O)c3ccccc3)[C@@]34OC5(O[C@@H]1[C@@H]3[C@@H]1O[C@]1(CO)[C@@H](O)[C@@]1(O)[C@H]4[C@H]([C@H](C)[C@@H]1OC(=O)c1ccccc1)[C@H](C)CCCCCCC5=O)O2`, for which the t1/2 in data set [1] is 21.65 h. Further, the IC50 in data set [2] came to 0.14 nM. This compound returned a CC50 in data set [3] of over 1 nM. The EC50 in data set [4] was 0.6 nM.

For orientation: inhibition means the share of the control response that was lost under treatment. For the compound `C=C(C)[C@]12C[C@@H](COC(=O)c3ccccc3)[C@@]34OC5(O[C@@H]1[C@@H]3[C@@H]1O[C@]1(CO)[C@@H](O)[C@@]1(O)[C@H]4[C@H]([C@H](C)[C@@H]1OC(=O)c1ccccc1)[C@H](C)CCCCCC[C@H]5O)O2`, the inhibition in data set [5] came to 90%. The compound further returned a t1/2 in data set [1] of 21.77 h. The IC50 in data set [2] is on record as 0.13 nM. For the same compound, the CC50 in data set [3] was over 1 nM. For the same compound, the EC50 in data set [4] worked out at 0.19 nM. Further, the outcome in data set [6] was inactive.

As for `C=C(C)[C@]12C[C@@H](COC(=O)c3ccccc3)[C@@]34OC5(O[C@@H]1[C@@H]3[C@@H]1O[C@]1(CO)[C@@H](O)[C@@]1(O)[C@H]4[C@H]([C@H](C)[C@@H]1OC(=O)c1ccncc1)[C@H](C)CCCCCC[C@H]5O)O2`, the IC50 in data set [2] is 0.36 nM. The result in data set [7] was inactive. Further, the CC50 in data set [3] was over 1 nM. Moreover, the 50% effective concentration (EC50) in data set [4] was 0.55 nM.

By IC90 is commonly meant the concentration at which the effect reaches the 90% level. As to `C=C(C)[C@]12C[C@@H](COC(C)=O)[C@@]34OC5(O[C@@H]1[C@@H]3[C@@H]1O[C@]1(CO)[C@@H](O)[C@@]1(O)[C@H]4[C@H]([C@H](C)[C@@H]1OC(=O)c1ccccc1)[C@H](C)CCCCCC[C@H]5O)O2`, in data set [8], the IC90 turned out to be 0.4 nM.
